Measurements published in ChEMBL document CHEMBL4354843, “Structure-Based Design of a Potent and Selective Covalent Inhibitor for SRC Kinase That Targets a P-Loop Cysteine” (J Med Chem, 2020).

How the values were obtained:
[1] = tested on: ALK tyrosine kinase receptor (Homo sapiens), Q9UM73 [C1156Y]; experiment: Binding affinity to wild-type human partial length ALK C1156Y mutant (I1088 to E1409 residues) expressed in mammalian expression system assessed as residual binding level at 1 uM by Kinomescan method relative to control
[2] = target: Serine/threonine-protein kinase WNK1 (Homo sapiens) (UniProt Q9H4A3); experiment: Binding affinity to wild-type human partial length WNK1 (Q194 to A490 residues) expressed in mammalian expression system assessed as residual binding level at 1 uM by Kinomescan method relative to control
[3] = target: Mitogen-activated protein kinase 4 (Homo sapiens) (UniProt P31152); experiment: Binding affinity to wild-type human partial length ERK4 (M1 to L365 residues) expressed in bacterial expression system assessed as residual binding level at 1 uM by Kinomescan method relative to control
Sequence of Mitogen-activated protein kinase 4 (Homo sapiens) (P31152 whole entry, the tested form may be a part): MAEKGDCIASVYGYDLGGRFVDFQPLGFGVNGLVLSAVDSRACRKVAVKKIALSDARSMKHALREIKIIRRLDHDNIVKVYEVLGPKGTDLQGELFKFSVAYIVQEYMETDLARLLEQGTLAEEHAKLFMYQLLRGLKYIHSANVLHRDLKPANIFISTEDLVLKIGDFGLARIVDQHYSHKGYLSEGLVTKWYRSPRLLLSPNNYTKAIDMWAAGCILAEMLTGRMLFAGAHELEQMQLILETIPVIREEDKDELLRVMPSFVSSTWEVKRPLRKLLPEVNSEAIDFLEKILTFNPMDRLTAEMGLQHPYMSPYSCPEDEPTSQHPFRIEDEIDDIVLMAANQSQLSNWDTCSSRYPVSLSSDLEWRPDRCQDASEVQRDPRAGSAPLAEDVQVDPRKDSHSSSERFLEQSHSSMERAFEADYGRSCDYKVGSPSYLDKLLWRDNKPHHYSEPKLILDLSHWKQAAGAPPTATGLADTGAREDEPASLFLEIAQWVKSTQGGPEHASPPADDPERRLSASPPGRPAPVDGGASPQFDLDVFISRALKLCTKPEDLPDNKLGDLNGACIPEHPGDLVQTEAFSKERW

[4] = target: Serine/threonine-protein kinase RIO1 (Homo sapiens) (UniProt Q9BRS2); experiment: Binding affinity to wild-type human full length RIOK1 (M1 to K568 residues) expressed in bacterial expression system assessed as residual binding level at 1 uM by Kinomescan method relative to control
Sequence of Serine/threonine-protein kinase RIO1 (Homo sapiens) (Q9BRS2 whole entry, the tested form may be a part): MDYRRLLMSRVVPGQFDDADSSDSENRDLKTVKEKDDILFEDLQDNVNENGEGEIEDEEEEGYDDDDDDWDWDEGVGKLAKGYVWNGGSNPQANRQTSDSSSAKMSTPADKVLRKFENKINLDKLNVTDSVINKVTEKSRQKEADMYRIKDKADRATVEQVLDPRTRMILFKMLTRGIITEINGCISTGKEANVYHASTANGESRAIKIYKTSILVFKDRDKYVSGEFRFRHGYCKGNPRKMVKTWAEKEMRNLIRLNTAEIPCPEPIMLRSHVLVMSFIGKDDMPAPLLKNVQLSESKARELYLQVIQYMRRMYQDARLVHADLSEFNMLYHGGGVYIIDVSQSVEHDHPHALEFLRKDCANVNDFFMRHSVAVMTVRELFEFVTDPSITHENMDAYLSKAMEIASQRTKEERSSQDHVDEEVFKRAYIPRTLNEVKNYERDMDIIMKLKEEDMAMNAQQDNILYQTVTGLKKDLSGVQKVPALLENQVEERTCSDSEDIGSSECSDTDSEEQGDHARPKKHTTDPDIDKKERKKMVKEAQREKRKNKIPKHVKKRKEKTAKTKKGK
Method in brief: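 Active-site-directed competition binding screen across a 468-kinase panel, run with the test compound at 1 μM. The read-out is the kinase signal remaining relative to a DMSO control, reported as a percentage. […]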

[5] = tested on: Epidermal growth factor receptor (Homo sapiens), P00533 [UNDEFINED MUTATION]; experiment: Binding affinity to human partial length EGFR L747-T751del/Sins mutant expressed in bacterial expression system assessed as residual binding level at 1 uM by Kinomescan method relative to control
Method in brief: (§1)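 KinomeScan active site-directed competition binding panel (468 kinases), compound tested at 1 μM. Result expressed as remaining kinase signal versus DMSO control (percent of control).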

[6] = tested on: Proto-oncogene tyrosine-protein kinase receptor Ret (Homo sapiens), P07949 [V804L]; experiment: Binding affinity to human partial length RET V804L mutant (E713 to D1014 residues) expressed in bacterial expression system assessed as residual binding level at 1 uM by Kinomescan method relative to control; method in brief: as §1
[7] = target: Receptor-type tyrosine-protein kinase FLT3 (Homo sapiens) (UniProt P36888); experiment: Binding affinity to wild-type human partial length FLT3 (V592 to Y969 residues) expressed in bacterial expression system assessed as residual binding level at 1 uM by Kinomescan method relative to control
Sequence of Receptor-type tyrosine-protein kinase FLT3 (Homo sapiens) (P36888 whole entry, the tested form may be a part): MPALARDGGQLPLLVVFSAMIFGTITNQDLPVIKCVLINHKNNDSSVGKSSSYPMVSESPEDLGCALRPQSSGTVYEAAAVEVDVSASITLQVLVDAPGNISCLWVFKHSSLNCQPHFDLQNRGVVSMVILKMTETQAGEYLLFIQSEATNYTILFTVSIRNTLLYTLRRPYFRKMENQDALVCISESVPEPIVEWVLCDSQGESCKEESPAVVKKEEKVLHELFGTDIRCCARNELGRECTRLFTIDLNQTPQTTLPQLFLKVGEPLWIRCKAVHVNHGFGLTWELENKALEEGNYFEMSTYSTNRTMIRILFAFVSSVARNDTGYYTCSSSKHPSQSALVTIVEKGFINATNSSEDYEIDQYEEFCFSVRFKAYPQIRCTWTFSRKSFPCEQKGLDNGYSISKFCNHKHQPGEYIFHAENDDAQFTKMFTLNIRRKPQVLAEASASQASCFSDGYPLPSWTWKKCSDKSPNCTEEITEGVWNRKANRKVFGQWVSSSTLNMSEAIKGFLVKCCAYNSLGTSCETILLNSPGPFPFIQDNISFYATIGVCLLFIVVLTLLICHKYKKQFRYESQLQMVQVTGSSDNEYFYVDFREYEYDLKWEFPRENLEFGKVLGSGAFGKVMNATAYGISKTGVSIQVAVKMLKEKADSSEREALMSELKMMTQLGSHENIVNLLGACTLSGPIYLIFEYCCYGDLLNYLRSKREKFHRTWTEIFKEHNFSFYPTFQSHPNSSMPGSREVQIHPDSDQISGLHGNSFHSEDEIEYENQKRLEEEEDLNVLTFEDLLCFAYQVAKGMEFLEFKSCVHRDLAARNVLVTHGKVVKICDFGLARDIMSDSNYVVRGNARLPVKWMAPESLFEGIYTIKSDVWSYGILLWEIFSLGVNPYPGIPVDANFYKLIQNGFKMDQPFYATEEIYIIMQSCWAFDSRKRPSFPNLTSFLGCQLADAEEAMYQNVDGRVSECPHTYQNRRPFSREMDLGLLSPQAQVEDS

[8] = target: Homeodomain-interacting protein kinase 2 (Homo sapiens) (UniProt Q9H2X6); experiment: Binding affinity to wild-type human partial length HIPK2 (M153 to S564 residues) expressed in mammalian expression system assessed as residual binding level at 1 uM by Kinomescan method relative to control
Sequence of Homeodomain-interacting protein kinase 2 (Homo sapiens) (Q9H2X6 whole entry, looked up, the tested form may be a part): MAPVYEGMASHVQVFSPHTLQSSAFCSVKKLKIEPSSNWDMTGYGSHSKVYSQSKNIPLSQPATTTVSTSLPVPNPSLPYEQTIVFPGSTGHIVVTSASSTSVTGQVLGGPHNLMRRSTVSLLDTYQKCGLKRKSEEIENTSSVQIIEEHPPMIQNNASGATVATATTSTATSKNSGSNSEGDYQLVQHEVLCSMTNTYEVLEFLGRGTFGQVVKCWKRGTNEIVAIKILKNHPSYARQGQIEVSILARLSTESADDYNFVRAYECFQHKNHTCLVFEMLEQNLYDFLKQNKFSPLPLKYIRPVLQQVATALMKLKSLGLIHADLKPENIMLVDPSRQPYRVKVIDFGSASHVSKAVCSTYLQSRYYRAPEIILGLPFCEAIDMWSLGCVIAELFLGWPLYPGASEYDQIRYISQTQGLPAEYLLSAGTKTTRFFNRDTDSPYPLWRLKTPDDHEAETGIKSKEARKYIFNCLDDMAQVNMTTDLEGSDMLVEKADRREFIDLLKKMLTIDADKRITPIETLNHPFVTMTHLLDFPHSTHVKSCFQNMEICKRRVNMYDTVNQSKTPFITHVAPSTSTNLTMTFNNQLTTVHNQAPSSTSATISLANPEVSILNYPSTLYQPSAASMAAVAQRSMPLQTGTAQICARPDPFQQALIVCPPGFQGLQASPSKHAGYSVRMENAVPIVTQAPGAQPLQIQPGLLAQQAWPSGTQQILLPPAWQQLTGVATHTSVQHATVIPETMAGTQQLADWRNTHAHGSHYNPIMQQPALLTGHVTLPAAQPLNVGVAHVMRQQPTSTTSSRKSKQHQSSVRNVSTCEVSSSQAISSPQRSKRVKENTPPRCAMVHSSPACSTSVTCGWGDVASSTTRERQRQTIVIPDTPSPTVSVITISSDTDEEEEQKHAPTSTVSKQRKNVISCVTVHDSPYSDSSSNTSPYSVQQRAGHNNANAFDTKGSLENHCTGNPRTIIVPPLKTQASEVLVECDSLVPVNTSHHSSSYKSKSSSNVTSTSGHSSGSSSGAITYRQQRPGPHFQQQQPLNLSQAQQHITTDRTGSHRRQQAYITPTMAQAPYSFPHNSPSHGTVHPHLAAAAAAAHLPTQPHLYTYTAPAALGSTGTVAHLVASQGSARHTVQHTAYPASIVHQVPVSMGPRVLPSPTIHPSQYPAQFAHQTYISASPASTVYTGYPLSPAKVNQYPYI

[9] = target: Leukocyte tyrosine kinase receptor (Homo sapiens) (UniProt P29376); experiment: Binding affinity to wild-type human partial length LTK (P422 to S744 residues) expressed in bacterial expression system assessed as residual binding level at 1 uM by Kinomescan method relative to control
[10] = target: Serine/threonine-protein kinase 36 (Homo sapiens) (UniProt Q9NRP7); experiment: Binding affinity to wild-type human partial length STK36 (M1 to T271 residues) expressed in bacterial expression system assessed as residual binding level at 1 uM by Kinomescan method relative to control
Method in brief: (§2)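 Active site-directed competition binding panel (KinomeScan, 468 kinases). Test compound at 1 μM. Read-out is kinase binding remaining versus DMSO control, expressed as percent of control. Scores above 35% are treated as weak binding.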

[11] = tested on: Tyrosine-protein kinase ABL1 (Homo sapiens), P00519 [F317L]; experiment: Binding affinity to human phosphorylated ABL1 F317L mutant (S229 to K512 residues) expressed in mammalian expression system assessed as residual binding level at 1 uM by Kinomescan method relative to control; method in brief: as §1
[12] = target: Ephrin type-B receptor 2 (Homo sapiens) (UniProt P29323); experiment: Binding affinity to wild-type human partial length EPHB2 (I597 to L902 residues) expressed in bacterial expression system assessed as residual binding level at 1 uM by Kinomescan method relative to control
Method in brief: (§3)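 Active-site-directed competition binding panel of 468 kinases (KinomeScan), compound at 1 μM. The read-out is kinase remaining bound, given as a percentage of the DMSO control. […]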

[13] = target: Tyrosine-protein kinase Lyn (Homo sapiens) (UniProt P07948); experiment: Binding affinity to wild-type human partial length LYN (C219 to Q511 residues) expressed in bacterial expression system assessed as residual binding level at 1 uM by Kinomescan method relative to control; method in brief: as §3
Sequence of Tyrosine-protein kinase Lyn (Homo sapiens) (P07948 2-512 limits assumed): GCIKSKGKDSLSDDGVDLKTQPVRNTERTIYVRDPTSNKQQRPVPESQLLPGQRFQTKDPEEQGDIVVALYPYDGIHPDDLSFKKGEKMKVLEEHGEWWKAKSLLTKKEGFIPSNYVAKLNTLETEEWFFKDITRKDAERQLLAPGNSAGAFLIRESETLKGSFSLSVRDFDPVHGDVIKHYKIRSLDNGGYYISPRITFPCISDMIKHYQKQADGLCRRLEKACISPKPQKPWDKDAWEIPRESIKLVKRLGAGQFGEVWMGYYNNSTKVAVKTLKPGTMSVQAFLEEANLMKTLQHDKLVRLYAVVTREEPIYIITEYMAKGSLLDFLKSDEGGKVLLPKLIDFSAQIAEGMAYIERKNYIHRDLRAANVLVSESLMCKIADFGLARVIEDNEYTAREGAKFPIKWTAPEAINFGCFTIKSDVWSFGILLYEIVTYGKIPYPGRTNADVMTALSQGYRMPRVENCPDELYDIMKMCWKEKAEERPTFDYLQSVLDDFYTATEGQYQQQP

[14] = target: Ephrin type-A receptor 7 (Homo sapiens) (UniProt Q15375); experiment: Binding affinity to wild-type human partial length EPHA7 (Y608 to S912 residues) expressed in bacterial expression system assessed as residual binding level at 1 uM by Kinomescan method relative to control
[15] = tested on: Phosphatidylinositol 4,5-bisphosphate 3-kinase catalytic subunit alpha isoform (Homo sapiens), P42336 [E545A]; experiment: Binding affinity to human partial length PIK3CA E545A mutant (R108 to N1068 residues) expressed in mammalian expression system assessed as residual binding level at 1 uM by Kinomescan method relative to control; method in brief: as §1
[16] = target: Mitogen-activated protein kinase 3 (Homo sapiens) (UniProt P27361); experiment: Binding affinity to wild-type human full length ERK1 (M1 to P379 residues) expressed in bacterial expression system assessed as residual binding level at 1 uM by Kinomescan method relative to control
Method in brief: (§4)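 Active-site-directed KinomeScan competition binding panel covering 468 kinases, compound tested at 1 μM. Each readout is the kinase signal remaining with compound, expressed as a percentage of the DMSO control. […]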

[17] = tested on: Phosphatidylinositol 4,5-bisphosphate 3-kinase catalytic subunit alpha isoform (Homo sapiens), P42336 [C420R]; experiment: Binding affinity to human partial length PIK3CA C420R mutant (R108 to N1068 residues) expressed in mammalian expression system assessed as residual binding level at 1 uM by Kinomescan method relative to control; method in brief: as §1
[18] = target: Atypical kinase COQ8B, mitochondrial (Homo sapiens) (UniProt Q96D53); experiment: Binding affinity to wild-type human full length ADCK4 (M1 to S544 residues) expressed in bacterial expression system assessed as residual binding level at 1 uM by Kinomescan method relative to control; method in brief: as §4
[19] = target: Mitogen-activated protein kinase kinase kinase 13 (Homo sapiens) (UniProt O43283); experiment: Binding affinity to wild-type human full length LZK (M1 to W966 residues) expressed in mammalian expression system assessed as residual binding level at 1 uM by Kinomescan method relative to control
Sequence of Mitogen-activated protein kinase kinase kinase 13 (Homo sapiens) (O43283 whole entry, the tested form may be a part): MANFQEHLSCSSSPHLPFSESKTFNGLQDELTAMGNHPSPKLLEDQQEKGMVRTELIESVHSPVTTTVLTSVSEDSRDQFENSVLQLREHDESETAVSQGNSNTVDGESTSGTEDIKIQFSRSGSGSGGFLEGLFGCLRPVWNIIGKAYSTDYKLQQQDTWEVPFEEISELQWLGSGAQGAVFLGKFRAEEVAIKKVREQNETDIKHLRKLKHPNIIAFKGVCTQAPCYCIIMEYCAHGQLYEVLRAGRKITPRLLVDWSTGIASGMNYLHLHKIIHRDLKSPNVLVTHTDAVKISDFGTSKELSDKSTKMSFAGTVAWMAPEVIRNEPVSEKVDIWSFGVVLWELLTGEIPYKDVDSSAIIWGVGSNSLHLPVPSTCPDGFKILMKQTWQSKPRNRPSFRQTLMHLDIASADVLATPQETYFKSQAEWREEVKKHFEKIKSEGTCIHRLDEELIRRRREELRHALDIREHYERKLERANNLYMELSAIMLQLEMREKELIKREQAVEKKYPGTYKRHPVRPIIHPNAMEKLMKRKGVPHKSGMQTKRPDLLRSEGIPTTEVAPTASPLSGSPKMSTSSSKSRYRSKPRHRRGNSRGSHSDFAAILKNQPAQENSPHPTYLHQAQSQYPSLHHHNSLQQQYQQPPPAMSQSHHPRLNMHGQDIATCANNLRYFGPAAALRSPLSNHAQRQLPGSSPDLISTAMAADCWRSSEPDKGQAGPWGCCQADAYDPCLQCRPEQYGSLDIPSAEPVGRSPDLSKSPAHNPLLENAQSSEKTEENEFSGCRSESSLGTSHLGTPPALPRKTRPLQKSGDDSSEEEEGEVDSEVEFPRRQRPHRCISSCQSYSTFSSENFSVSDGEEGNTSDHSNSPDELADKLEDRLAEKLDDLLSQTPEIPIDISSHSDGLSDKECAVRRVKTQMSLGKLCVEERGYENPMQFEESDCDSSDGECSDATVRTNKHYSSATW
Method in brief: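 Active-site-directed competition binding panel (KinomeScan) covering 468 kinases. Test agent was screened at 1 μM. The read-out is the remaining kinase signal expressed relative to a DMSO control. Scores above 35%, taken as weak binding, were not reported.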

[20] = target: Serine/threonine-protein kinase VRK2 (Homo sapiens) (UniProt Q86Y07); experiment: Binding affinity to wild-type human partial length VRK2 (M1 to T336 residues) expressed in mammalian expression system assessed as residual binding level at 1 uM by Kinomescan method relative to control; method in brief: as §2

C=CC(=O)Nc1ccccc1Nc1nc(Nc2ccc(N3CCN(C)CC3)cc2)ncc1C(=O)Nc1c(C)cccc1Cl was tested, and the Activity [1] was 99%, the Activity [2] was 100% and the Activity [3] was 100%. It also gave an Activity [4] of 100%, an Activity [5] of 73% and an Activity [6] of 100%. The Activity [7] was 99%, the Activity [8] was 100% and the Activity [9] was 100%. The Activity [10] was 47%, the Activity [11] was 1.3% and the Activity [12] was 59%. The Activity [13] was 2.8%, the Activity [14] was 100% and the Activity [15] was 94%. For the same molecule, the Activity [16] was 100%, the Activity [17] was 100% and the Activity [18] was 100%. For the same molecule, the Activity [19] was 91% and the Activity [20] was 71%.
